Published values from different studies.
Lines come from different studies, so protocols differ.
Target: Dual specificity tyrosine-phosphorylation-regulated kinase 2 (DYRK2, Homo sapiens, UniProt Q92630)
Sequence (Q92630 1-601, as in one of the studies): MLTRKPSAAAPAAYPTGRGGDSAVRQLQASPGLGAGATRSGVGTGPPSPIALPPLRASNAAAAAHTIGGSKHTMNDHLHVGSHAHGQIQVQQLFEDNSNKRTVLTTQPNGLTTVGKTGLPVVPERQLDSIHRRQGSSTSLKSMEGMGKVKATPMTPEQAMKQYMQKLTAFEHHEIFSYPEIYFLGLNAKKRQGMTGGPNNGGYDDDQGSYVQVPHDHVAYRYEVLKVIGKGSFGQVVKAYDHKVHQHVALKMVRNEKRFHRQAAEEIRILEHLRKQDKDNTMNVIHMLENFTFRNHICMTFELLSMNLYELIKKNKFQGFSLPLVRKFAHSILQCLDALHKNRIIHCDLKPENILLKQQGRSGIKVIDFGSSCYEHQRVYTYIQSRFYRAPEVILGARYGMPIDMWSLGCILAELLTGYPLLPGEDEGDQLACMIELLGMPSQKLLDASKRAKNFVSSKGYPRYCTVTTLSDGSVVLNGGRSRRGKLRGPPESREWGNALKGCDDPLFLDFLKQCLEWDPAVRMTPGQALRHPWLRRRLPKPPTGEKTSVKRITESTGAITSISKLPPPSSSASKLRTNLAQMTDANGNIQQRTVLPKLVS

SMILES | read-out | action | technique | concentration | quantity | result
CCN(CC)CCNC(=O)c1c(C)[nH]c(/C=C2\C(=O)Nc3ccc(F)cc32)c1C | enzyme activity | inhibitor |  | 0.3 µM | inhibition | -5%
CCCS(=O)(=O)Nc1ccc(F)c(C(=O)c2c[nH]c3ncc(-c4ccc(Cl)cc4)cc23)c1F | enzyme activity | inhibitor |  | 1 µM | inhibition | < 10%
N#Cc1cccc(Nc2nc3cc(C(=O)O)ccc3c3cncnc23)c1 | enzyme activity | inhibitor | radiometric | 1 µM | remaining activity | 55%
COc1ccc(COc2ccc(Cc3cnc(N)nc3N)cc2OC)cc1 | cell-free assay |  |  | 0.5 µM | remaining signal | 105%
Cc1c[nH]c2nccc(Oc3c(F)cc(Nc4cc(Cl)nc(N)n4)cc3F)c12 | cell-free assay |  | competition with immobilised ligand | 0.1 µM | remaining binding | 100%
O=C(O)c1ccc2c(c1)nc(NCCc1ccccc1)c1ncncc12 | enzyme activity | inhibitor | radiometric | 1 µM | remaining activity | 45%
NS(=O)(=O)c1cc(NC(=O)C2(c3ccccc3Cl)CC2)ccc1Oc1cccc(Cl)c1 | cell-free assay |  | competition with immobilised ligand | 1 µM | remaining binding | 81%
COc1cccc(CCNc2nc3cc(C(=O)O)ccc3c3cncnc23)c1 | enzyme activity | inhibitor | radiometric | 1 µM | remaining activity | 59%
CS(=O)(=O)CCNCc1ccc(-c2ccc3ncnc(Nc4ccc(OCc5cccc(F)c5)c(Cl)c4)c3c2)o1 | cell-free assay |  |  | 0.5 µM | remaining signal | 102%
Cc1ccc(Nc2nccc(N(C)c3ccc4c(C)n(C)nc4c3)n2)cc1S(N)(=O)=O | enzyme activity | inhibitor |  | 0.3 µM | inhibition | -8%
O=C1NC(=O)c2cc(Nc3ccc(F)cc3)c(Nc3ccc(F)cc3)cc21 | cell-free assay |  |  | 0.5 µM | remaining signal | 89.1%
Cc1ccc(NC(=O)c2ccc(C)c(C(F)(F)F)c2)cc1C#Cc1nn(C2CCC(O)CC2)c2ncnc(N)c12 (stereo not shown) | cell-free assay |  |  | 10 µM | remaining signal | 107%
CN(C)CC#Cc1ccc(OCCCc2sc(N3CCc4cccc(C(=O)Nc5nc6ccccc6s5)c4C3)nc2C(=O)O)c(F)c1 | cell-free assay |  | competition with immobilised ligand | 1 µM | remaining binding | 100%
Nc1ncnc2occ(-c3ccc(NC(=O)Nc4cc(C(F)(F)F)ccc4F)cc3)c12 | cell-free assay | inhibitor |  | 20 µM | remaining signal | 19%
O=C(NCCCC1CCCCC1)c1ccc(CNC(=O)c2cnn(-c3ccccc3)c2C(F)(F)F)cc1 | cell-free assay |  | competition with immobilised ligand | 0.1 µM | remaining binding | 100%
Cc1ccc(NC(=O)c2ccc(CN3CCN(C)CC3)cc2)cc1Nc1nc(-c2cccnc2)cs1 | cell-free assay |  |  | 0.5 µM | remaining signal | 109%
O=C(N1CCS(=O)(=O)CC1)N1C[C@H](c2ccc(OC(F)(F)F)cc2)C[C@H](c2nc(C3CC3)no2)C1 | cell-free assay |  | competition with immobilised ligand | 1 µM | remaining binding | 100%
CNC(=O)c1cc(Oc2ccc(NC(=O)Nc3ccc(Cl)c(C(F)(F)F)c3)cc2)ccn1 | enzyme activity | inhibitor |  | 0.3 µM | inhibition | -3%
O=C(O)c1ccc2c(c1)nc(NCCc1cccc(Cl)c1)c1ccncc12 | enzyme activity | inhibitor | radiometric | 1 µM | remaining activity | 29%
Cn1cncc1C1=CN(c2ncnc3[nH]cnc23)CCS1 | enzyme activity | inhibitor | radiometric | 50 nM | inhibition | 20.6%
O=C(O)c1ccc2c(c1)nc(Nc1ccc(Cl)cc1)c1ncncc12 | enzyme activity | inhibitor | radiometric | 1 µM | remaining activity | 33%
CSc1cccnc1N1CCN(Cc2nc3ccccc3[nH]2)CC1 | cell-free assay |  | competition with immobilised ligand | 1 µM | remaining binding | 81%
O=C(O)c1ccc2c(c1)nc(Nc1ccc(F)c(Cl)c1)c1ncncc12 | enzyme activity | inhibitor | radiometric | 1 µM | remaining activity | 41%
FC(F)(F)Oc1cccc(-c2cnc3ccc(-c4ccncc4)nn23)c1 | enzyme activity | inhibitor | radiometric | 5 µM | activity vs control | 46%
O=C(O)c1ccc2c(c1)nc(Nc1ccccc1Cl)c1ncncc12 | enzyme activity | inhibitor | radiometric | 1 µM | remaining activity | 60%
Cc1nc(Cc2cccc(C(F)(F)F)c2)sc1-c1ccc(C(N)=O)nc1 | cell-free assay |  | competition with immobilised ligand | 1 µM | remaining binding | 90%
O=C(O)c1ccc2c(c1)nc(Nc1cccc(F)c1)c1ccncc12 | enzyme activity | inhibitor | radiometric | 1 µM | remaining activity | 13%
CNCc1ccccc1-c1csc([C@H](C)Nc2nc(C)nc3cc(OC)c(OC)cc23)c1 | cell-free assay |  | competition with immobilised ligand | 1 µM | remaining binding | 96%
